Measured values as given in ChEMBL document CHEMBL1130259, “Nonsymmetrically substituted cyclic urea HIV protease inhibitors” (J Med Chem, 1997).

Experiments:
[1] = biological target: Human immunodeficiency virus type 1 protease (Human immunodeficiency virus 1) (UniProt Q72874)
[2] = biological target: Human immunodeficiency virus type 1 protease (Human immunodeficiency virus 1, UniProt Q72874); test: Affinity against HIV protease
[3] = Partition coefficient (logP) (HPLC); assay type: physicochemical; settings: octanol/water
[4] = Half life (5 mg/kg, intravenously) determined by administering intravenously in dogs; settings: dog, in vivo, iv
[5] = Clearance (5 mg/kg, intravenously) in dog plasma; settings: iv
[6] = Half life (10 mg/kg, orally) […] in dog plasma; assay type: ADME, organism-based, Canis lupus familiaris
Method in brief: (§1)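 Three female Beagle dogs were dosed orally at 10.0 mg/kg. The compound was given at 10.0 mg/mL in PEG400/water/EtOH (60/30/10) at 1.0 mL/kg. Plasma drug was quantified by a method validated in dog plasma over 0.10–50.0 μg/mL.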

[7] = Oral bioavailability in dog (dose 10 mg/kg); assay type: ADME, organism-based, Canis lupus familiaris; settings: in vivo
Method in brief: (§2)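 Female Beagle dogs received either 10.0 mg/kg orally (three dogs; 10.0 mg/mL, 1.0 mL/kg) or 5.0 mg/kg intravenously (same formulation, 0.5 mL/kg). Vehicle was PEG400/water/EtOH (60/30/10). Plasma concentrations were assayed by a method validated over 0.10–50.0 μg/mL.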

[8] = Maximum concentration (10 mg/kg, orally) in plasma of dogs; assay type: ADME, organism-based, Canis lupus familiaris; design: dose 10 mg/kg, route oral; settings: dog, po
Method in brief: as §1

[9] = Apparent volume of distribution of compound (5 mg/kg, intravenously) in dogs; settings: dog, in vivo, iv, read-out: Vss
[10] = Maximum concentration (10 mg/kg, perorally) in plasma of dogs; assay type: ADME, organism-based, Canis lupus familiaris; design: dose 10 mg/kg, route oral; settings: dog, po
Method in brief: as §1

[11] = Apparent volume of distribution of compound (5 mg/kg, intravenously) in dogs; assay type: ADME, organism-based, Canis lupus familiaris; settings: dog, in vivo, iv, read-out: Vss
Method in brief: (§3)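 Female Beagle dogs given a 5.0 mg/kg intravenous dose. Formulation was 10.0 mg/mL in PEG400/water/EtOH (60/30/10), dosed at 0.5 mL/kg. Compound levels were measured in plasma by a method validated over 0.10–50.0 μg/mL.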

[12] = Clearance of compound (5 mg/kg, intravenously), in dog plasma; assay type: ADME, organism-based, Canis lupus familiaris; settings: iv
Method in brief: as §3

[13] = Half life (10 mg/kg, perorally) […] in dogs; assay type: ADME, organism-based, Canis lupus familiaris; settings: dog, in vivo
Method in brief: as §1

[14] = Half life (5 mg/kg, intravenously) determined by administering intravenously in dogs; assay type: ADME, organism-based, Canis lupus familiaris; settings: dog, in vivo, iv
Method in brief: as §3

[15] = Maximum concentration in dog plasma; assay type: ADME, organism-based, Canis lupus familiaris
Method in brief: as §2

[16] = Apparent volume of distribution of compound in dog plasma; assay type: ADME, organism-based, Canis lupus familiaris; settings: read-out: Vss
Method in brief: as §3

[17] = Clearance of compound in dog plasma; assay type: ADME, organism-based, Canis lupus familiaris
Method in brief: as §3

[18] = Half life determined by administering intravenously in dog plasma; assay type: ADME, organism-based, Canis lupus familiaris; settings: iv
Method in brief: as §3

[19] = organism: Canis lupus familiaris; test: Clearance of compound in dog plasma
[20] = Half life determined by administering intravenously in dog; assay type: ADME, organism-based, Canis lupus familiaris; settings: in vivo, iv
Method in brief: as §3

[21] = Maximum concentration (5 mg/kg, intravenously) in plasma of dogs; assay type: ADME, organism-based, Canis lupus familiaris; design: dose 5 mg/kg, route intravenous; settings: dog, iv
Method in brief: as §3

SMILES	IC90 [1]	Ki [2]	logP [3]	other results
CC(C)(C)NC(=O)[C@@H]1C[C@@H]2CCCC[C@@H]2CN1C[C@@H](O)[C@H](Cc1ccccc1)NC(=O)[C@H](CC(N)=O)NC(=O)c1ccc2ccccc2n1	10.4 nM			
Cc1ccc(NC(=O)c2cccc(CN3C(=O)N(Cc4cccc(N)c4)[C@H](Cc4ccccc4)[C@H](O)[C@@H](O)[C@H]3Cc3ccccc3)c2)nc1	16.5 nM	0.075 nM	4.47	
COc1cccc(CN2C(=O)N(Cc3cccc(C(=O)Nc4cnccn4)c3)[C@H](Cc3ccccc3)[C@H](O)[C@@H](O)[C@H]2Cc2ccccc2)c1	91.2 nM	0.038 nM	4.75	
CC(C)(C)NC(=O)c1cccc(CN2C(=O)N(Cc3cccc(N)c3)[C@H](Cc3ccccc3)[C@H](O)[C@@H](O)[C@H]2Cc2ccccc2)c1	114 nM	0.41 nM	5.28	
COc1cccc(CN2C(=O)N(Cc3cccc(C(=O)Nc4ccccn4)c3)[C@H](Cc3ccccc3)[C@H](O)[C@@H](O)[C@H]2Cc2ccccc2)c1	30 nM	0.047 nM	5.06	
Nc1cccc(CN2C(=O)N(Cc3cccc(N)c3)[C@H](Cc3ccccc3)[C@H](O)[C@@H](O)[C@H]2Cc2ccccc2)c1 [MOZENAVIR]		0.31 nM	3.17	half-life [4]: 3.6 h; clearance [5]: 3.33 mL/min/kg; half-life [6]: 2.5 h; bioavailability [7]: 79.2%; Cmax [8]: 6000 ng/mL; Vd [9]: 1.3 L/kg
CC(C)CN(C[C@@H](O)[C@H](Cc1ccccc1)NC(=O)O[C@H]1CCOC1)S(=O)(=O)c1ccc(N)cc1	46 nM			
COc1cccc(CN2C(=O)N(Cc3cccc(C(=O)Nc4ccc(C)cn4)c3)[C@H](Cc3ccccc3)[C@H](O)[C@@H](O)[C@H]2Cc2ccccc2)c1	41.6 nM	0.069 nM	5.51	
CC(C)c1nc(CN(C)C(=O)N[C@H](C(=O)N[C@@H](Cc2ccccc2)C[C@H](O)[C@H](Cc2ccccc2)NC(=O)OCc2cncs2)C(C)C)cs1	76 nM			
COc1cccc(CN2C(=O)N(Cc3cccc(C(=O)Nc4cccc(C)n4)c3)[C@H](Cc3ccccc3)[C@H](O)[C@@H](O)[C@H]2Cc2ccccc2)c1	42.7 nM	0.053 nM	5.54	
COc1cc(CN2C(=O)N(Cc3cccc(C(=O)Nc4cnccn4)c3)[C@H](Cc3ccccc3)[C@H](O)[C@@H](O)[C@H]2Cc2ccccc2)cc(OC)c1	743 nM	2.51 nM	4.84	
Nc1cccc(CN2C(=O)N(Cc3cccc(C(=O)Nc4ncc[nH]4)c3)[C@H](Cc3ccccc3)[C@H](O)[C@@H](O)[C@H]2Cc2ccccc2)c1	26.2 nM	0.012 nM	3.39	Cmax [10]: 900 ng/mL; Vd [11]: 4 L/kg; clearance [12]: 8.33 mL/min/kg; half-life [13]: 10.3 h; bioavailability [7]: 68%; half-life [14]: 5.6 h
N#CCNC(=O)c1cccc(CN2C(=O)N(Cc3cccc(C(=O)NCC(=O)O)c3)[C@H](Cc3ccccc3)[C@H](O)[C@@H](O)[C@H]2Cc2ccccc2)c1	741 nM	0.024 nM	2.44	
CC(C)(C)NC(=O)[C@@H]1CN(Cc2cccnc2)CCN1C[C@@H](O)C[C@@H](Cc1ccccc1)C(=O)N[C@H]1c2ccccc2C[C@H]1O	50 nM			
COc1cc(CN2C(=O)N(Cc3cccc(C(=O)Nc4cccc(C)n4)c3)[C@H](Cc3ccccc3)[C@H](O)[C@@H](O)[C@H]2Cc2ccccc2)cc(OC)c1	282 nM	0.7 nM	5.69	
O=C(Nc1cnccn1)c1cccc(CN2C(=O)N(Cc3cccc(C(=O)Nc4cnccn4)c3)[C@H](Cc3ccccc3)[C@H](O)[C@@H](O)[C@H]2Cc2ccccc2)c1	3.5 nM			Cmax [15]: 400 ng/mL; Vd [16]: 3 L/kg; clearance [17]: 46.7 mL/min/kg; half-life [18]: 0.8 h
Cc1ccc(NC(=O)c2cccc(CN3C(=O)N(Cc4cccc(C(=O)Nc5ccc(C)cn5)c4)[C@H](Cc4ccccc4)[C@H](O)[C@@H](O)[C@H]3Cc3ccccc3)c2)nc1	3.1 nM			Cmax [15]: 100 ng/mL; Vd [16]: 4.5 L/kg; clearance [19]: 66.7 mL/min/kg; half-life [20]: 1 h
O=C(Nc1ccccn1)c1cccc(CN2C(=O)N(Cc3cccc(C(=O)Nc4ccccn4)c3)[C@H](Cc3ccccc3)[C@H](O)[C@@H](O)[C@H]2Cc2ccccc2)c1	2.8 nM			Cmax [15]: < 200 ng/mL; Vd [16]: 10.3 L/kg; clearance [17]: 70 mL/min/kg; half-life [18]: 1.1 h
COc1cc(CN2C(=O)N(Cc3cccc(C(=O)Nc4ccccn4)c3)[C@H](Cc3ccccc3)[C@H](O)[C@@H](O)[C@H]2Cc2ccccc2)cc(OC)c1	129 nM	0.86 nM	5.2	
O=C(Nc1ccccn1)c1cccc(CN2C(=O)N(Cc3cccc([N+](=O)[O-])c3)[C@H](Cc3ccccc3)[C@H](O)[C@@H](O)[C@H]2Cc2ccccc2)c1	97.5 nM	0.096 nM	5.05	
COc1cc(CN2C(=O)N(Cc3cccc(C(=O)Nc4ccc(C)cn4)c3)[C@H](Cc3ccccc3)[C@H](O)[C@@H](O)[C@H]2Cc2ccccc2)cc(OC)c1	282 nM	1.9 nM	5.59	
Nc1cccc(CN2C(=O)N(Cc3cccc(C(=O)Nc4cnccn4)c3)[C@H](Cc3ccccc3)[C@H](O)[C@@H](O)[C@H]2Cc2ccccc2)c1	20.2 nM	0.016 nM	3.77	
Nc1cccc(CN2C(=O)N(Cc3cccc(C(=O)Nc4nc5ccccc5[nH]4)c3)[C@H](Cc3ccccc3)[C@H](O)[C@@H](O)[C@H]2Cc2ccccc2)c1	13.2 nM	0.023 nM	4.95	Cmax [21]: 5500 ng/mL; bioavailability [7]: 109%; half-life [14]: 1.5 h
O=C1N(Cc2ccc(CO)cc2)[C@H](Cc2ccccc2)[C@H](O)[C@@H](O)[C@@H](Cc2ccccc2)N1Cc1ccc(CO)cc1 [DMP-323]	115 nM		3.56	
